Compounds with a hit are over-represented: about 1.4% of the library has one in this group of screens.
Dyrk1A ADPGlo: blocks rat Dyrk1A kinase activity; 0.43% of 310,000 active; inhibition, % at 12.5 µM; Q63470; ADP-Glo luminescence, NFATc1 peptide; AID 504441; in the data active = inhibition above about 50%;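 also: plate controls were vehicle with enzyme for no effect and no enzyme for full effect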
ARNT-TACC3 inh: disruptors of human ARNT/TACC3 interaction | AlphaScreen His-ARNT PAS-B/GST-TACC3 binding, luminescence; TACC3 fragment carries E629A point mutation | inhibition, % at 9.99 µM | 0.66% of 390,000 active | AID 623870;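 active = mean inhibition of replicates at least 50% and at least half of replicates each reaching 50%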;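 also: 0% = complete ARNT plus TACC3 wells and 100% = ARNT alone without TACC3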
CAL PDZ FP-1: human CAL PDZ-peptide interaction inhibition; AID 504414; purified CAL PDZ, TMR-peptide fluorescence polarization, 1 h; 0.02% of 330,000 active; Q9HD26; inhibition, % at 20 µM;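 active = highest replicate inhibition of at least 40%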;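 also: plate controls were DMSO neutral control wells for no effect and unlabeled competitor peptide control wells for full effect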
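Material – purified CerCALP PDZ construct · Detection – FP readout, S and P plane fluorescence · Measure – percent inhibition from loss of millipolarization · Controls – unlabelled peptide for full inhibition, DMSO wells as neutral · Probe or stimulus – TMR-labelled reporter peptide T*-PRC34 bound in PDZ groove · Times – 1 h at RT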
CAL PDZ FP-2: blocks peptide binding to the human CAL PDZ domain; inhibition, % at 24.9 µM; 0.92% of 300,000 active; purified CAL PDZ, TMR-peptide fluorescence polarization, 1 h;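 active = mean inhibition of at least 30% with at least half of replicates also reaching 30%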;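 also: 0% = DMSO neutral control and 100% = excess unlabeled competitor peptide PRC23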
ARNT Alpha ctr-1: interferes with AlphaScreen signal, flagging false ARNT-TACC3 hits | shares compounds with ARNT-TACC3 inh | His-ARNT PASB-GST AlphaScreen artifact counter-screen, luminescence | AC50, µM (highest dose often 68 µM), inactives show at the top dose activity change, negative = signal decrease | 50% of 1,200 active | AID 651705;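 active = every separate test run was called active for a drop in luminescence, with AC50 within twice the top valid dose, actives reach about 71 µM in these data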
ARNT Alpha ctr-2: AlphaScreen artifact flagged for ARNT-TACC3 inhibitors; shares compounds with ARNT-TACC3 inh; Dual-tagged His-ARNT PASB-GST AlphaScreen artifact counter-screen; AC50, µM; 70% of 45 active; AID 720564;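 active = luminescence drop, with half-maximal potency fitted within twice the sample's top valid dose, cut at about 70 µM in these data; inactive = the rest, including signal moving the wrong way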
The depositor's hits bear a star; nt = no result shown; [ ] = remark or other dose.

SMILES	Dyrk1A ADPGlo	ARNT-TACC3 inh	CAL PDZ FP-1	CAL PDZ FP-2	ARNT Alpha ctr-1	others
O=C(N/N=C/c1ccc(Cl)cc1Cl)c1ccncc1	nt	10.3	-2.6	-6.4	nt
CCNC(=O)C[C@H]1CC[C@@H]2[C@H](COc3ccc(NC(=O)Nc4c(C)noc4C)cc3C(=O)N2C)O1	nt	-4.1	nt	nt	nt
O=C(Nc1ccc2c(c1)OCO2)c1ccc2c(c1)OCO2	7.1	52.2*	-1.2	-0.3	-16.5%
CCC(=O)NC(c1ccc(N(C)C)cc1)c1c(O)ccc2ccccc12 (configuration not stated)	-5.0	38.3*	0.1	-3.1	54.2µM*
C[C@@H]1CN([C@H](C)CO)C(=O)c2cccc(NS(=O)(=O)c3ccc(F)cc3)c2O[C@@H]1CN(C)S(=O)(=O)c1cccs1	nt	-3.0	nt	nt	nt
Nc1ccc2nn(-c3ccc(F)cc3)nc2c1	2.1	16.8*	10.0	-5.6	-25.4%
O=C(CCCC1=NS(=O)(=O)c2ccccc2N1)NCCc1ccc(Cl)cc1	9.2	2.6	-1.3	-6.4	nt
O=C1CC(c2ccc(O)cc2)Oc2ccccc21 (configuration not stated)	10.8	-2.6	-3.3	7.4	nt
O=C(C[C@H]1C=C[C@H](NS(=O)(=O)c2ccc(F)cc2)[C@H](CO)O1)N1CCN(c2ccccc2)CC1	nt	52.3*	nt	nt	0.4%[38 µM]
C[C@@H]1CN([C@@H](C)CO)C(=O)c2ccccc2-c2ccccc2CO[C@H]1CN(C)C(=O)[C@H](C)c1ccccc1	nt	-7.3	nt	nt	nt
CCOc1ccc(NC(=O)CC(NCc2ccccn2)C(=O)O)cc1 (configuration not stated)	-2.0	64.8*	-0.1	-1.7	6.14µM*
O=C(Nc1nnc(-c2ccncc2)o1)c1ccccc1	11.7	51.6*	-1.2	-1.3	-15.0%
COc1ccc(Cc2nnc(NC(=O)CS(=O)(=O)c3ccc(C)cc3)s2)cc1OC	-1.2	nt	-1.4	2.4	nt
COc1ccccc1C(=O)Nc1ccccc1N1CCCCC1	-3.8	14.1*	0.1	6.9	5.5%
O=C(CSc1ccc(-c2ccccn2)nn1)NCc1ccc(F)cc1	nt	54.7*	0.2	-8.6	29µM*
C[C@@H]1CN([C@H](C)CO)C(=O)c2cc(NC(=O)C3CCCCC3)ccc2O[C@@H](C)CCCCO[C@H]1CN(C)S(=O)(=O)c1ccc(Cl)cc1	nt	3.1	nt	nt	nt
CCOC(=O)C(NCc1ccccn1)(NC(=O)c1cccnc1)C(F)(F)F (configuration not stated)	1.5	65.7*	0.3	-4.4	-16.3%
O=C(CSc1ccc(-c2ccccn2)nn1)NCc1ccccc1	nt	102.1*	-1.3	-0.4	41.1µM*
COc1ccc(NC(=O)Nc2ccc3c(c2)C(=O)N([C@@H](C)CO)C[C@@H](C)[C@@H](CN(C)C(=O)c2ccccc2)OCCCC[C@@H](C)O3)cc1	nt	0.4	nt	nt	nt
O=S(=O)(N[C@@H]1CC[C@@H](CCn2cc(-c3cccc(F)c3)nn2)O[C@H]1CO)c1ccccc1	nt	4.1	nt	nt	nt
CC1CCN(S(=O)(=O)c2ccc(C(=O)Nc3nnc(-c4ccccn4)o3)cc2)CC1	-3.2	41.6	-1.9	0.9	nt	ARNT Alpha ctr-2=>136
NC(=O)CC(NC(=O)c1ccccc1)c1ccc(NCc2ccccn2)c([N+](=O)[O-])c1 (configuration not stated)	2.9	65.2*	0.1	-2.5	-13.1%
CC1CCN(S(=O)(=O)c2ccc(C(=O)Nc3nnc(-c4ccno4)o3)cc2)CC1	nt	nt	nt	nt	nt	ARNT Alpha ctr-2=>136
Oc1c(CN2CCN(c3ccccc3)CC2)cc(Br)c2cccnc12	-1.5	59.3*	-0.5	4.3	2.37µM*
O=C(O)C1CCCCC1C(=O)NCCCn1ccnc1 (configuration not stated)	-2.0	67.4*	-0.4	nt	-6.3%
SMILES	Dyrk1A ADPGlo	ARNT-TACC3 inh	CAL PDZ FP-1	CAL PDZ FP-2	ARNT Alpha ctr-1	others
C/C(=N\NC(=O)Cc1cc(=O)[nH][nH]1)c1cccc([N+](=O)[O-])c1	0.3	3.8	-1.5	-6.7	nt
CCOC(=O)N1CCN(S(=O)(=O)c2ccc(C(=O)Nc3nnc(C4CC4)o3)cc2)CC1	-4.1	61.2*	-1.3	-0.8	-42.0%
C[C@H]1CN([C@@H](C)CO)C(=O)c2cccc(NS(C)(=O)=O)c2O[C@H]1CN(C)C(=O)Nc1ccc2c(c1)OCO2	nt	3.1	nt	nt	nt
O=C1NC(=S)SC1=Cc1ccc(Cl)cc1	nt	3.8	-2.8	nt	nt
O=c1nccc(N/N=C/c2ccccc2O)[nH]1	-1.0	35.6	-1.6	-0.5	nt
C[C@H](CO)N1C[C@H](C)[C@@H](CN(C)C(=O)Nc2ccc3c(c2)OCO3)Oc2ccc(NC(=O)CCN3CCOCC3)cc2CC1=O	nt	50.5*	nt	nt	-14.3%[42 µM]
COc1cc(OC)c(OC)cc1/C=N/NC(=O)c1ccc2nc[nH]c2c1	7.1	3.9	-1.3	1.0	nt
CCNC(=O)Nc1ccc2c(c1)C(=O)N(C)[C@H]1CC[C@@H](CC(=O)NCC3CC3)O[C@@H]1CO2	nt	-2.1	nt	nt	nt
CCOc1ccc(/C=C2\SC(N3CCc4ccccc4C3)=NC2=O)cc1	13.0	1.2	-1.6	-2.2	nt
O=C(O)C1C2C=CC(C2)C1C(=O)NCCCn1ccnc1 (configuration not stated)	-4.5	53.8*	-1.1	nt	3.4%
COc1ccc(C2CC(=O)Oc3c(C(CCN4CCCCC4)c4ccc(N(C)C)cc4)c(OC)cc(OC)c32)cc1 (configuration not stated)	5.0	39.2*	-0.3	-1.7	17.1µM*
Cc1cccc(CSc2cccc3cccnc23)c1	9.0	61.7*	-1.4	-5.7	13.1µM*
O=C(O)COc1ccccc1/C=N/NC(=O)c1cc(-c2ccc(Cl)cc2)nc2ccccc12	12.5	41.5*	-7.9	-2.7	56µM*
O=C(O)c1ccc(Br)c(S(=O)(=O)N2CCCC2)c1	11.0	60.0*	-2.9	-3.9	10.0%
Cc1cccc(S(=O)(=O)N[C@H]2CC[C@H](CCn3cc(-c4ccccn4)nn3)O[C@H]2CO)c1	nt	90.2*	nt	nt	56.7µM*
CCOC(=O)c1cnc(-n2nc(C)cc2C)nc1Nc1ccc(N(C)C)cc1	3.6	2.2	-0.3	1.6	nt
C[C@@H]1CN([C@H](C)CO)C(=O)c2cc(NC(=O)Cc3ccccc3)ccc2O[C@@H]1CN(C)C(=O)Nc1ccc(F)cc1	nt	1.9	nt	nt	nt
Cc1[nH][nH]c(=O)c1C(c1ccc(-c2ccc(C(=O)O)cc2)o1)c1c(C)[nH][nH]c1=O	4.5	72.2*	nt	-2.6	-11.3%
OCC1CCN(c2nc(-c3ccccn3)nnc2-c2ccccc2)CC1	nt	nt	nt	nt	2.84µM*
CCC(=O)Nc1ccc2c(c1)C(=O)N(C)[C@H]1CC[C@@H](CC(=O)NCc3ccccc3Cl)O[C@H]1CO2	nt	-14.4	nt	nt	nt
O=C(C[C@H]1CC[C@@H](NS(=O)(=O)c2ccccc2)[C@@H](CO)O1)NCCN1CCCCC1	nt	-12.5	nt	nt	nt
C/C=C/c1cnc2c(c1)C(=O)N([C@@H](C)CO)C[C@@H](C)[C@@H](CN(C)C(=O)NC1CCCC1)O2	nt	-8.1	nt	nt	nt
